# Laboratory results from article PMC4838375 (Nucleic Acids Research, 2016).
# Experiment: 15N relaxation, tumbling correlation time
# Assay type: physicochemical, murine
# Conditions: 15N relaxation (R2/R1), free protein, 600 MHz, 295 K
# Method in brief: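 Uniformly ¹⁵N-labelled domain expressed in E. coli BL21(DE3) on ¹⁵NH₄Cl minimal medium. Typical sample 0.3–0.4 mM in 20 mM sodium phosphate pH 6.3, 0.15 M NaCl, 2 mM DTT, 50 μM ZnCl₂. R1 sampled at 13 delays (50–2000 ms), R2 at 11 (12–244 ms), with heating compensation, random order and 2.5 s recovery. Duplicates fitted to two-parameter exponentials. τc from R2/R1, using non-overlapped residues with hetNOE > 0.65.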
molecule,measurement,value
"PHDVC5HCHNSD1: Murine NSD1 PHDvC5HCH (Glu2117–Asp2207), tandem domain, human residue numbering Glu2116–Asp2206 (protein, UniProt O88491 2117-2207, looked up, fragment) REYVPPTATSPPSPGTQPKEQSSEMATQGPKKSDQPPTDATQLLPLSKKALTGSCQRPLLPERPPERTDSSSHLLDRIRDLAGSGTKSQSL",correlation time (free),7.96±0.41 ns
